According to ChEMBL document CHEMBL1124112, “Indoline analogues of idazoxan: potent alpha 2-antagonists and alpha 1-agonists” (J Med Chem, 1988):

How the values were obtained:
[1] = tested on: Rattus norvegicus; assay: In vivo antagonist dose producing two fold shift of cirazoline in pithed rats. (postjunctional)
[2] = tested on: Rattus norvegicus; assay: In vivo ED40 is the raising diastolic blood pressure by 40 mm Hg in pithed rats. (postjunctional); format: functional; conditions: Artery
Summary of the method: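 Pithed rats, compound given iv in cumulative doses. ED40 is the dose (μg/kg) raising diastolic blood pressure by 40 mmHg. Separate groups of rats (n = 4-6).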

[3] = tested on: Rattus norvegicus; assay: In vivo antagonist dose producing two fold shift of UK-14,304 in pithed rats. (prejunctional)
[4] = biological target: Adrenergic receptor alpha-2 (Rattus norvegicus) (UniProt P22086+P19328+P22909); assay: Antagonism at alpha-2 adrenergic receptor, determined as dose required to produce a two fold shift of the dose-response curve to UK-14304 on the twitch response in rat vas deferens; format: functional, tissue-based
Summary of the method: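 Pithed rats, iv. Antagonist given before a cumulative dose-response curve to UK-14,304 on the vas deferens twitch response. DR2 is the antagonist dose (μg/kg) giving a twofold shift of the curve. Separate groups of rats (n = 4-6).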

[5] = biological target: Adrenergic receptor alpha-1 (Rattus norvegicus) (UniProt P15823+P23944+P43140); assay: Agonism at alpha-1 adrenergic receptor, determined as the dose required to produce a two fold shift of the cirazoline on diastolic blood pressure.; format: functional, tissue-based; conditions: Artery
[6] = biological target: T1, Adrenergic receptor alpha-1 (Rattus norvegicus, UniProt P15823+P23944+P43140); assay: Inhibition of saturable binding of [3H]prazosin to alpha-1 adrenergic receptor site in rat cerebral cortical membranes.; format: cell membranes, Membrane
T1 sequence (P15823 whole entry): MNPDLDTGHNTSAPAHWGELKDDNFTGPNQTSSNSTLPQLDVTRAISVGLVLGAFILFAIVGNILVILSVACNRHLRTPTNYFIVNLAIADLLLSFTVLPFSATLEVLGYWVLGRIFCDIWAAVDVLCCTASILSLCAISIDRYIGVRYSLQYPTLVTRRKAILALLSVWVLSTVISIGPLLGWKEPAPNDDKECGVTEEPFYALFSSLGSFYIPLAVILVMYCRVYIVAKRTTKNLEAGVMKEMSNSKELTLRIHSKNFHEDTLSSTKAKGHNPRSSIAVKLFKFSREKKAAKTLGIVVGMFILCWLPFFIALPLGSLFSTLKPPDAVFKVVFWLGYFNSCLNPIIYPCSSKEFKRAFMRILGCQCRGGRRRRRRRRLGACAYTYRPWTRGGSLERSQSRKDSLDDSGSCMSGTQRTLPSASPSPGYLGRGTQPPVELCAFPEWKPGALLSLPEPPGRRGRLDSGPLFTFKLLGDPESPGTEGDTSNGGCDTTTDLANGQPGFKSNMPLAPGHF
T1 sequence (P23944 whole entry): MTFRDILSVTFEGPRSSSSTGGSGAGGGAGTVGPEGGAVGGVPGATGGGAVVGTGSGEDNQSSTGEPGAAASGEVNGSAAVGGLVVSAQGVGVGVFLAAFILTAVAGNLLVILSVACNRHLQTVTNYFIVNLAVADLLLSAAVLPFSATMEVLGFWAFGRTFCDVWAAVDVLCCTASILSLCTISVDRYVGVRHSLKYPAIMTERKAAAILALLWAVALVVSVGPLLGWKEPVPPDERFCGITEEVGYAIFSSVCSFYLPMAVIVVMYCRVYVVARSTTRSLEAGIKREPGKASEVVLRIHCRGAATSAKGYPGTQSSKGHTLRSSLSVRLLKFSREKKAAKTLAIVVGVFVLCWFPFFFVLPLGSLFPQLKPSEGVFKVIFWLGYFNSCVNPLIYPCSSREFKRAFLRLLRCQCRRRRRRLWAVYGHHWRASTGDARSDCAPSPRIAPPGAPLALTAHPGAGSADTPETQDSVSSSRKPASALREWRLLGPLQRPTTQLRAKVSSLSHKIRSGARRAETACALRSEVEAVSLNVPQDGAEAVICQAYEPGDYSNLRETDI
T1 sequence (P43140 whole entry): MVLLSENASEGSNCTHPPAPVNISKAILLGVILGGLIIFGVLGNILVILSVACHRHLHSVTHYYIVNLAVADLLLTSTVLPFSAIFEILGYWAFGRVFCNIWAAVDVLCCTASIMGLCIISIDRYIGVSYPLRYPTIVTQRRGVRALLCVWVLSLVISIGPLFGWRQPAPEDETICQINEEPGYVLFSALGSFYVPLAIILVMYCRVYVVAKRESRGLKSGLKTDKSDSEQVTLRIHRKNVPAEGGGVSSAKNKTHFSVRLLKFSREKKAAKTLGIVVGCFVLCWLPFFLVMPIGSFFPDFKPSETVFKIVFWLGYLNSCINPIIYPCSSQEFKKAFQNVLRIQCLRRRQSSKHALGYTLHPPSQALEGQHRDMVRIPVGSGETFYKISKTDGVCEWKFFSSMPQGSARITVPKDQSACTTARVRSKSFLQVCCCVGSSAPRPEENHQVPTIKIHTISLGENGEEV

[7] = tested on: Rattus norvegicus; assay: In vivo antagonist dose producing two fold shift of cirazoline in pithed rats. (postjunctional);AG- agonist; format: functional, organism-based; conditions: filed as agonist
Summary of the method: (§1)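 Pithed rats, iv. Antagonist given before a cumulative dose-response curve to cirazoline on diastolic blood pressure. DR2 is the antagonist dose (μg/kg) giving a twofold rightward shift. Separate groups of rats (n = 4-6).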

[8] = tested on: Rattus norvegicus; assay: In vivo dose required to inhibit vas deferens contraction by 25% after pretreatment with prazosin in pithed rats. (prejunctional); ant- antagonist; format: functional, organism-based; conditions: filed as antagonist
Summary of the method: (§2)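 Pithed rats pretreated with prazosin (1 mg/kg). Compound given iv in cumulative doses. ED25 is the dose (μg/kg) inhibiting vas deferens contraction by 25%. Separate groups of rats (n = 4-6).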

[9] = tested on: Adrenergic receptor alpha-2 (Rattus norvegicus); assay: Agonism at alpha-2 adrenergic receptor, determined as dose required to produce a two fold shift of the cumulative dose-response curve to UK-14304 on the twitch response in rat vas deferens.
[10] = biological target: T2, Adrenergic receptor alpha-2 (Rattus norvegicus, UniProt P22086+P19328+P22909); assay: Inhibition of saturable binding of [3H]idazoxan to alpha2-site in rat cerebral cortical membranes.; format: cell membranes, Membrane
T2 sequence (P22086 whole entry): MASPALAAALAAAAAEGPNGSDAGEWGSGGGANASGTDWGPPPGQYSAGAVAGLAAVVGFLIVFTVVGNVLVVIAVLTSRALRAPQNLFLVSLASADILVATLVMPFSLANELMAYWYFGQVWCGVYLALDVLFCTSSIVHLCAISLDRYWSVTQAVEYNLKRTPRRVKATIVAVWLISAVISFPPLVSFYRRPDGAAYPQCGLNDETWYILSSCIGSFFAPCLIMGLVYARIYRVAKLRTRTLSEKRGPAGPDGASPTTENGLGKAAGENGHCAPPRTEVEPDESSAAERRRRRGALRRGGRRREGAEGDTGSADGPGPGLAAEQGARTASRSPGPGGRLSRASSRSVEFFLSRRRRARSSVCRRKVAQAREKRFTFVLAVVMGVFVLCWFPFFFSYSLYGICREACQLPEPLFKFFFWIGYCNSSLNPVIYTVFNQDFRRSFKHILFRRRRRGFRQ
T2 sequence (P19328 whole entry): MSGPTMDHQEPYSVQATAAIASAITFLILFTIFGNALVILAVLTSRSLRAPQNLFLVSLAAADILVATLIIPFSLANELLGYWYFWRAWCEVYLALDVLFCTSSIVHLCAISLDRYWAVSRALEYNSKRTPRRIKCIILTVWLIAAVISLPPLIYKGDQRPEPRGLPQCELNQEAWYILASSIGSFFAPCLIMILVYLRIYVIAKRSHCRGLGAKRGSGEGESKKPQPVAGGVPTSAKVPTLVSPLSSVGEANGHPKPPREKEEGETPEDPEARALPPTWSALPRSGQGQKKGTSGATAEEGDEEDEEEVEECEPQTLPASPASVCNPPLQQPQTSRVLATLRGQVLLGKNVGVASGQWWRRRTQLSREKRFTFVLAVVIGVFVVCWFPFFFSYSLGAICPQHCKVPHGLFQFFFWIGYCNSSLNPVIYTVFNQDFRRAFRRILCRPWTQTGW
T2 sequence (P22909 whole entry): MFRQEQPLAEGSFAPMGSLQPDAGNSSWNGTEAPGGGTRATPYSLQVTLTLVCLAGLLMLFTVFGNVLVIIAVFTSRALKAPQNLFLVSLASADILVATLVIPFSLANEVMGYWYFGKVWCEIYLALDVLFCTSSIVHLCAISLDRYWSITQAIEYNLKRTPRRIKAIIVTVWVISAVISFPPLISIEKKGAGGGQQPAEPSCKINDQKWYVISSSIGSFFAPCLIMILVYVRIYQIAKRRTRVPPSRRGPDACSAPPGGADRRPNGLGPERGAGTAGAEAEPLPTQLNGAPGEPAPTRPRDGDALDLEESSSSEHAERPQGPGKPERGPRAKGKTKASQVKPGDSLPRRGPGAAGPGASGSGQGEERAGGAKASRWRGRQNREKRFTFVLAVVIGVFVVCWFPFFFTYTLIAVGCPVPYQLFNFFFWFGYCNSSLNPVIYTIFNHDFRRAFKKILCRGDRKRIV

[11] = tested on: Rattus norvegicus; assay: In vivo antagonist dose producing two fold shift of cirazoline in pithed rats. (postjunctional); format: functional
Summary of the method: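 Pithed rats, separate groups (n = 4-6). Cirazoline cumulative dose-response on diastolic blood pressure (postjunctional α1) was recorded with and without antagonist given iv. The antagonist dose (μg/kg, iv) giving a twofold rightward shift of the cirazoline curve was reported as DR2.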

[12] = tested on: Rattus norvegicus; assay: In vivo antagonist dose producing two fold shift of cirazoline in pithed rats. […]; format: functional
[13] = tested on: Rattus norvegicus; assay: In vivo dose required to inhibit vas deferens contraction by 25% after pretreatment with prazosin in pithed rats. (prejunctional); format: functional
Summary of the method: as §2

[14] = biological target: T1, Adrenergic receptor alpha-1; assay: Inhibition of saturable binding of [3H]prazosin to alpha1-site in rat cerebral cortical membranes.; format: cell membranes, Membrane
[15] = tested on: Rattus norvegicus; assay: In vivo antagonist dose producing two fold shift of cirazoline in pithed rats. (postjunctional); AG- agonist; format: functional, organism-based; conditions: filed as agonist
Summary of the method: as §1

Row | SMILES | DR2 [1] | ED40 [2] | DR2 [3] | Prejunctional antagonist potency [4] | Postjunctional agonist potency [5] | Ki [6] | ED40 [7] | ED25 [8] | Prejunctional agonist potency [9] | Ki [10] | DR2 [11] | ED40 [12] | ED25 [13] | Ki [14] | ED40 [15]
1 | c1ccc2c(c1)OCC(C1=NCCN1)O2 (configuration not stated) [IDAZOXAN] | 1.43 mg/kg | 65.5 µg/kg | 0.0202 mg/kg |  |  |  |  |  |  |  |  |  |  |  | 
2 | CN1c2cccc(Cl)c2CC1C1=NCCN1.Cl (configuration not stated) |  | 0.2 µg/kg | 0.0024 mg/kg | 10 | 17 | 13.1 nM | Agonist | Antagonist | 0.29 | 0.16 nM |  |  |  |  | 
3 | COc1cc2nc(N3CCN(C(=O)c4ccco4)CC3)nc(N)c2cc1OC [PRAZOSIN] |  |  | 5.44 mg/kg |  |  |  |  |  |  |  | 0.0094 mg/kg |  |  |  | 
4 | CN1c2ccccc2CC1C1=NCCN1 (configuration not stated) |  | 0.5 µg/kg |  | 5.5 | 3.8 | 3.86 nM | Agonist |  | 0.77 | 0.69 nM |  | 3.7 µg/kg | 4.1 µg/kg |  | 
5 | CCN1c2cccc(Cl)c2CC1C1=NCCN1 (configuration not stated) |  | 0.8 µg/kg | 0.0015 mg/kg | 8 | 4.4 |  |  | Antagonist | 0.51 | 0.42 nM |  |  |  | 1.9 nM | Agonist
